Assay outcomes: PubChem BioAssay, several laboratories
Hits are enriched below; roughly 4.7% of the tested compounds scored in any of these assays.
VIM-2 inhibitor – blocks Pseudomonas aeruginosa VIM-2 metallo-beta-lactamase | purified VIM-2, nitrocefin hydrolysis, epi-absorbance fluorescence | inhibition, % at 5.6 µM | hit rate 0.89% among 290,000 | AID 1527;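 active = inhibition above the mean of all tested compounds plus 3 SD, cutoff set per screening run, cut at about 7.5% in these data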;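 note: red hydrolysis product quenches plate fluorescence so inhibitors raise well fluorescence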
Jurkat NFkB inh – inhibitors of the PMA/ionomycin-induced NF-kB reporter in Jurkat cells; hit rate 0.53% among 330,000; AID 435003; inhibition, % at 4 µM; PMA/ionomycin-induced NF-kB luciferase reporter, luminescence; in the data active = inhibition above about 50%
Mdm2-MdmX inh – inhibitors of human Mdm2/MdmX interaction. O15151+Q00987. SaOS-2 split-luciferase Mdm2/MdmX complementation, luminescence. inhibition, % at 8 µM. hit rate 3% among 330,000. AID 485346;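 active = inhibition of at least 50% at 8 µM in the primary screen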
697 NFkB inh – lowers PMA/ionomycin-induced NF-kB signal in 697 B cells. 697 B-cell NF-kB luciferase reporter, 16 h. inhibition, % at 4 µM. hit rate 0.33% among 330,000; in the data active = inhibition above about 35%
aSyn UTR inh – MLPCN primary screen, SNCA 5' untranslated region; alpha-synuclein 5'UTR reporter, inhibitor activity; inhibition, % (tested at 7.5 µM); hit rate 0.82% among 300,000; in the data active = inhibition above about 60%; inconclusive = no clear call, values can overlap the other calls;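 note: H4 neuroglioblastoma cells stably carrying SNCA 5'UTR luciferase fusion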
IMP-1 inhibitor – inhibitors of Pseudomonas aeruginosa IMP-1 metallo-beta-lactamase; purified IMP-1, nitrocefin hydrolysis, epi-absorbance fluorescence; inhibition, % at 5.6 µM; hit rate 0.45% among 290,000;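 active = inhibition above the mean plus 3 SD of all compounds in the same screening run, cut at about 4.5% in these data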
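Assay system: purified IMP-1; Quantity: IMP-1 0.2 nM before substrate addition; Medium: HEPES buffer pH 7.1 with ZnSO4 and Brij 35; Incubation: 15 min enzyme–compound preincubation, then 25 min nitrocefin reaction, 25 °C; Signal: fluorescence quenching readout, ex 480/em 530 nm; Controls: DMSO with and without IMP-1; Repeats: singlicate testing.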
Mdm2-MdmX conf – confirmation of human Mdm2/MdmX interaction inhibitors; shares compounds with Mdm2-MdmX inh; Mdm2-MdmX binding, luminescent assay; inhibition, % at 8 µM; hit rate 55% among 10,000; in the data active = inhibition above about 40%
FLuc counter – full-length luciferase inhibition in Mdm2/MdmX counter-screen; shares compounds with Mdm2-MdmX inh; SaOS-2 full-length luciferase counterscreen, luminescence; inhibition, % at 8 µM; hit rate 77% among 6,200; AID 504607;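 active = mean inhibition at 8 µM reaching about 37%, which flags the compound as non-specific, limit read from the data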;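 note: p53-null SaOS-2 cells with luciferase driven by a doxycycline-inducible promoter; compound on cells about two nights before reading with doxycycline added after day one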
Numbers stand for hits; – = inactive; ? = inconclusive; · = no result shown.

SMILES	VIM-2 inhibitor	Jurkat NFkB inh	Mdm2-MdmX inh	697 NFkB inh	aSyn UTR inh	IMP-1 inhibitor	Mdm2-MdmX conf	FLuc counter
CCCCc1nnc(NC(=O)c2oc3ccc(OC)cc3c2C)s1	·	–	–	–	–	·	·	·
O=C(Nc1ccc(NC(=O)c2ccc([N+](=O)[O-])cc2[N+](=O)[O-])cc1)c1ccco1	–	–	–	–	–	–	·	·
Cc1ccc(C(=O)Nc2ccc3c(c2)OCO3)cc1	–	–	–	–	–	–	·	·
CCCCN(C)CCNC(=O)c1cc(-c2cccnc2)nc2ccc(S(=O)(=O)N3CCC(C)CC3)cc12	–	–	96	–	–	–	–	·
COc1ccc([N+](=O)[O-])cc1NC(=O)CSCc1ccc(Br)cc1	–	–	51	–	–	–	–	·
Cc1cc(C)c2nc(C(F)(F)F)c(C#N)c(N)c2c1	–	–	70.9	–	–	–	86.1	55.0
O=C(NC1CCN(S(=O)(=O)c2cccc(F)c2)CC1)c1ccc(F)cc1	–	–	–	–	–	–	·	·
Cc1cc(C)c2oc(=O)cc(CN3CCN(Cc4ccccc4)CC3)c2c1	–	–	–	–	–	–	·	·
C=CCn1c(C)cc(C(=O)Cn2ncc(Cl)c(Cl)c2=O)c1C	–	·	·	·	–	–	·	·
O=C(N/N=C/c1ccc([N+](=O)[O-])s1)c1cccc(Br)c1	–	–	77	–	67	–	68	38
CCN(CC)S(=O)(=O)c1ccc2oc(SCC(=O)Nc3cc(C)on3)nc2c1	·	–	55	–	–	·	57	52
COc1cc(C(=O)Nc2ccc(N3CCN(C(=O)c4ccc(C)cc4)CC3)cc2)cc(OC)c1OC	–	–	–	–	–	–	·	·
Cc1cccc(N2CCN(C(=S)Nc3ccc4nc(N5CCN(C)CC5)cc(C)c4c3)CC2C)c1 (configuration not stated)	–	–	88.1	–	–	–	60.2	64.8
Cc1ccc(S(=O)(=O)N(C)C[C@H]2Oc3c(NC(=O)Nc4cccc5ccccc45)cccc3C(=O)N([C@@H](C)CO)C[C@@H]2C)cc1	·	–	59.6	–	·	·	–	46.6
C[C@@]12C(=O)Nc3ccccc3C(=O)N1[C@H]1c3cc(Br)ccc3OC[C@@H]1[C@@H]2c1ccccc1	·	–	63	–	·	·	53	–
COc1ccc(-c2csc(NC(=O)CSc3nnc(Nc4ccccc4C)s3)n2)cc1	–	–	–	–	–	–	·	·
CCCCN(C)CCNC(=O)c1ccc2c(c1)NC(=O)C(N1CCCCC1)S2 (configuration not stated)	–	–	–	–	–	–	·	·
CCOC(=O)c1ccc(Oc2cc(C)nc(SC)n2)cc1	–	–	55.7	–	–	–	57.8	49.0
COc1ccc(OC(=O)c2ccc(Cl)cc2)c(C(C)=O)c1	–	–	–	–	–	–	·	·
O=C(/C=C/c1ccccc1)/C=C/c1ccccc1	–	–	95	–	–	–	–	·
CC(C)c1ccc(OCC(O)CNC(C)c2ccccc2)cc1 (configuration not stated)	–	–	52.0	–	–	–	–	·
NC(=O)CSc1nc(C23CC4CC(CC(C4)C2)C3)nc2ccccc12	–	–	59.8	–	–	–	–	44.8
C=CCSc1nsc(NC(=O)Nc2ccc(F)cc2)n1	–	–	91	–	–	–	89	–
O=[N+]([O-])c1c(NCCCO)cc(Sc2ccc(Cl)cc2)c2nonc12	–	·	·	·	–	–	·	·
CC(=O)/C(C#N)=C1\NC(=O)C(Cc2ccc(F)cc2)S1 (configuration not stated)	–	–	–	–	–	–	·	·
SMILES	VIM-2 inhibitor	Jurkat NFkB inh	Mdm2-MdmX inh	697 NFkB inh	aSyn UTR inh	IMP-1 inhibitor	Mdm2-MdmX conf	FLuc counter
O=C(N/N=C\c1ccc([N+](=O)[O-])s1)C1COc2ccccc2O1 (configuration not stated)	–	–	51	–	–	–	55	87
CCCn1c(SCC(=O)N2CCCc3ccccc32)nnc1-c1ccccn1	–	–	–	–	–	–	·	·
O=C(NNC(=O)C12CC3CC(CC(C3)C1)C2)c1ccccc1F	–	–	–	–	–	–	·	·
O=C1Nc2ccc(S(=O)(=O)NCC3CCCO3)c3cccc1c23 (configuration not stated)	–	–	–	–	·	–	·	·
COc1ccc(-c2ccc(C#N)c(OC(=O)c3c(Cl)cccc3Cl)n2)cc1	–	–	64	–	–	–	–	·
COc1ccc(CNc2cccc3[nH]c(C(F)(F)F)nc23)cc1OC	–	–	–	–	–	–	·	·
Cc1ccc(S(=O)(=O)n2cc(C=O)c3ccccc32)cc1	–	–	–	–	–	–	·	·
CCNc1oc(COc2cccc(C)c2)nc1C#N	–	–	–	–	–	–	·	·
Cc1cc(-c2nnc(CSc3nnc(NC(=O)c4ccc(C(C)(C)C)cc4)s3)o2)ccc1[N+](=O)[O-]	–	–	59.4	–	–	–	–	·
CCOc1cc(C(=O)O/N=C(\N)c2ccc([N+](=O)[O-])cc2)cc(OCC)c1OCC	–	–	67	–	–	–	46	92
C/C(=N/NC(=O)c1nnn(-c2nonc2N)c1COc1ccccc1)c1ccc(O)cc1	–	–	74.9	–	–	–	–	·
CC(=O)c1c(C)[nH]c(C(=O)Nc2cccc(S(=O)(=O)N3CCOCC3)c2)c1C	–	–	58.2	–	–	–	–	87.2
COc1cc(/C=C/C(=O)N2CCOCC2)ccc1OCc1ccccc1	–	–	–	–	–	–	·	·
OC(CNCCC(c1ccccc1)c1ccccc1)COc1ccccc1 (configuration not stated)	–	–	70.2	–	–	–	–	·
Cc1ccc2cc(/C=N/NC(=O)c3ccc(F)cc3)c(Cl)nc2c1	–	–	–	–	–	–	·	·
COc1ccc2c(c1)c1nc3n(c(=O)c1n2CC(=O)Nc1cc(C)[nH]n1)CCS3	–	–	67	–	–	–	59	101
CC(=O)OCCCNc1cc(Sc2ccc(C)cc2)c2nonc2c1[N+](=O)[O-]	–	–	53.9	–	–	–	58.6	67.8
COc1cc(C2C(C#N)=C(N)N(Nc3ccccc3)C3=C2C(=O)CC(C)(C)C3)ccc1OCc1ccccc1 (configuration not stated)	–	–	–	–	–	–	·	·
CCN(C(=O)COc1ccc(N(C)S(=O)(=O)c2ccc(NC(C)=O)cc2)cc1)C1CCCCC1	·	–	–	–	·	·	·	·
Cc1ccc(-n2nnnc2SCC(=O)Nc2ccc3c(c2)COC3=O)cc1C	–	–	51	–	–	–	–	·
Cc1cc(=O)oc2cc(OCC(=O)N3c4ccccc4CC3C)ccc12 (configuration not stated)	–	–	51	–	–	–	62	46
